EC50 and residual insulin secretion data for 29 molecules are collected here from ChEMBL document CHEMBL4715732, “4-Phenylureido/thioureido-substituted 2,2-dimethylchroman analogs of cromakalim bearing a bulky 'carbamate' moiety at the 6-position as potent inhibitors of glucose-sensitive insulin secretion” (Eur J Med Chem, 2016).

SMILES strings stand for the structures. Bounds are passed on as bounds.

For assay [1], the system named is Aorta. Kind of assay: Myorelaxant activity in aortic rings isolated from Wistar rat assessed as reduction in KCl-induced contractions measured after 60 mins in presence of 80 mM KCl by force-displacement transducer. Format: functional, tissue-based. The settings on record: 1 h, in the assay text read “30 mM KCl” for “80 mM KCl”. The method, boiled down: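 Endothelium-free rat aorta rings were contracted with 30 mM or 80 mM K+, with 1 or 10 μM glibenclamide present for some 30 mM series. Agent was applied cumulatively. EC50 is the concentration giving 50% relaxation of the KCl-induced contraction, reported as mean ± SEM (n).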

Assay [2] in a line: Residual glucose-induced insulin secretion in Wistar rat pancreatic islets at 10 uM incubated for 90 mins in presence of 16.7 mM glucose by radioimmunological assay relative to control. The settings on record: Pancreatic islet, 1.5 h.
Assay [3] in a line: Residual glucose-induced insulin secretion in Wistar rat pancreatic islets at 1 uM incubated for 90 mins in presence of 16.7 mM glucose by radioimmunological assay relative to control. The note with it: Pancreatic islet, 1.5 h.

For orientation: EC50 means the concentration giving half of the maximal effect.

Consider `CCOC(=O)Nc1ccc2c(c1)C(NC(=O)Nc1cccc(C#N)c1)CC(C)(C)O2` (racemic), for which the EC50 in assay [1] was 14.2 µM. The residual insulin secretion at 10 µM in assay [2] was found to be 5.9%. Moreover, the residual insulin secretion at 1 µM in assay [3] was 81%.
Regarding `CC(C)(C)OC(=O)Nc1ccc2c(c1)C(NC(=O)Nc1ccc(C#N)cc1)CC(C)(C)O2` (racemic), the EC50 in assay [1] turned out to be 6.5 µM. Further, in assay [2], the residual insulin secretion at 10 µM worked out at 5.8%. Besides, the residual insulin secretion at 1 µM in assay [3] was determined as 53.4%.
On the same counts, the results for `CC(C)(C)OC(=O)Nc1ccc2c(c1)C(NC(=O)Nc1ccc(Cl)cc1)CC(C)(C)O2` (racemic) are 9.4 µM, 36.4% and 86.1%.
Regarding `CC(C)OC(=O)Nc1ccc2c(c1)C(NC(=S)Nc1ccc(C#N)cc1)CC(C)(C)O2` (stereo not given), the concentration for a half-maximal effect (EC50) in assay [1] was found to be 7.2 µM. In addition, in assay [2], the residual insulin secretion at 10 µM amounted to 14.8%. In addition, in assay [3], the residual insulin secretion at 1 µM turned out to be 86%.
For `CC(C)OC(=O)Nc1ccc2c(c1)C(NC(=O)Nc1ccc(C#N)cc1)CC(C)(C)O2` (racemic) the same measures were 17.7 µM, 14.1% and 80.7%.
On to `CC(C)OC(=O)Nc1ccc2c(c1)C(NC(=S)Nc1ccc(Cl)cc1)CC(C)(C)O2` (racemic), for which, in assay [1], the EC50 was 10.4 µM. Moreover, in assay [2], the residual insulin secretion at 10 µM worked out at 14.9%. Moreover, in assay [3], the residual insulin secretion at 1 µM was determined as 81.2%.
For the molecule `CC(C)OC(=O)Nc1ccc2c(c1)C(NC(=S)Nc1cccc(C#N)c1)CC(C)(C)O2` (racemic), the EC50 in assay [1] came out at 5.6 µM. Also, in assay [2], the residual insulin secretion at 10 µM came to 14.2%. Besides, the residual insulin secretion at 1 µM in assay [3] was 79.3%.
On to `COC(=O)Nc1ccc2c(c1)C(NC(=O)Nc1cccc(C#N)c1)CC(C)(C)O2` (racemic), for which the EC50 in assay [1] is 16.9 µM. Moreover, in assay [2], the residual insulin secretion at 10 µM worked out at 9.4%. Besides, the residual insulin secretion at 1 µM in assay [3] came to 88.3%.
On to `COC(=O)Nc1ccc2c(c1)C(NC(=O)Nc1ccc(C#N)cc1)CC(C)(C)O2` (racemic), for which the EC50 in assay [1] was more than 30 µM. The residual insulin secretion at 10 µM in assay [2] amounted to 36.9%. In addition, the residual insulin secretion at 1 µM in assay [3] stood at 89.7%.
On the same counts, the results for `CC(C)(C)OC(=O)Nc1ccc2c(c1)C(NC(=O)Nc1cccc(Cl)c1)CC(C)(C)O2` (racemic) are 18.7 µM, 11% and 86.4%.
Regarding `COC(=O)Nc1ccc2c(c1)C(NC(=S)Nc1cccc(C#N)c1)CC(C)(C)O2` (racemic), the EC50 in assay [1] was 4.8 µM. Besides, the residual insulin secretion at 10 µM in assay [2] worked out at 29.3%. The residual insulin secretion at 1 µM in assay [3] was determined as 85.1%.
On the same counts, the results for `CC(C)OC(=O)Nc1ccc2c(c1)C(NC(=O)Nc1cccc(Cl)c1)CC(C)(C)O2` (racemic) are 12.6 µM, 23.7% and 92%.
Consider `CC(C)OC(=O)Nc1ccc2c(c1)C(NC(=S)Nc1cccc(Cl)c1)CC(C)(C)O2` (racemic), for which the EC50 in assay [1] is 11 µM. For the same molecule, the residual insulin secretion at 10 µM in assay [2] worked out at 19.3%. Also, the residual insulin secretion at 1 µM in assay [3] is 81.5%.
Regarding `COC(=O)Nc1ccc2c(c1)C(NC(=S)Nc1ccc(C#N)cc1)CC(C)(C)O2` (racemic), in assay [1], the EC50 was more than 30 µM. Further, the residual insulin secretion at 10 µM in assay [2] worked out at 27.8%. For the same molecule, the residual insulin secretion at 1 µM in assay [3] is 93.8%.
Regarding `COC(=O)Nc1ccc2c(c1)C(NC(=O)Nc1ccc(Cl)cc1)CC(C)(C)O2` (racemic), the EC50 in assay [1] is more than 30 µM. Further, the residual insulin secretion at 10 µM in assay [2] was 53.7%. The residual insulin secretion at 1 µM in assay [3] was determined as 92.7%.
Regarding `CCOC(=O)Nc1ccc2c(c1)C(NC(=O)Nc1ccc(C#N)cc1)CC(C)(C)O2` (racemic), in assay [1], the concentration giving a half-maximal response (EC50) is more than 30 µM. For the same molecule, the residual insulin secretion at 10 µM in assay [2] is 17.4%. For the same molecule, the residual insulin secretion at 1 µM in assay [3] came out at 79.5%.
`CCOC(=O)Nc1ccc2c(c1)C(NC(=S)Nc1cccc(C#N)c1)CC(C)(C)O2` (racemic): the EC50 in assay [1] turned out to be 12.3 µM. The residual insulin secretion at 10 µM in assay [2] came to 14.8%. For the same molecule, in assay [3], the residual insulin secretion at 1 µM stood at 77.6%.
As to `CCOC(=O)Nc1ccc2c(c1)C(NC(=O)Nc1ccc(Cl)cc1)CC(C)(C)O2` (racemic), the EC50 in assay [1] was 21.2 µM. In addition, in assay [2], the residual insulin secretion at 10 µM worked out at 49.9%. Moreover, in assay [3], the residual insulin secretion at 1 µM is 92.1%.
On the same counts, the results for `CCOC(=O)Nc1ccc2c(c1)C(NC(=S)Nc1ccc(C#N)cc1)CC(C)(C)O2` (racemic) are 19.4 µM, 10.2% and 80.2%.
For the molecule `CCOC(=O)Nc1ccc2c(c1)C(NC(=O)Nc1cccc(Cl)c1)CC(C)(C)O2` (racemic), the EC50 in assay [1] amounted to 13.1 µM. Further, the residual insulin secretion at 10 µM in assay [2] was found to be 36.1%. The residual insulin secretion at 1 µM in assay [3] was determined as 82.8%.
For the molecule `CC(C)OC(=O)Nc1ccc2c(c1)C(NC(=O)Nc1cccc(C#N)c1)CC(C)(C)O2` (racemic), the EC50 in assay [1] was determined as 12.1 µM. In assay [2], the residual insulin secretion at 10 µM is 12.7%. The residual insulin secretion at 1 µM in assay [3] was 50.5%.
`CC1(C)Oc2ccc(C#N)cc2C(N2CCCC2=O)C1O` (racemic) [CROMAKALIM]: the residual insulin secretion at 10 µM in assay [2] came out at 94.4%. Further, in assay [3], the residual insulin secretion at 1 µM was 95.3%.
As to `CC(C)OC(=O)Nc1ccc2c(c1)C(NC(=O)Nc1ccc(Cl)cc1)CC(C)(C)O2` (racemic), in assay [1], the EC50 stood at 46.2 µM. Further, in assay [2], the residual insulin secretion at 10 µM turned out to be 48.7%. The residual insulin secretion at 1 µM in assay [3] amounted to 92.3%.
For `COC(=O)Nc1ccc2c(c1)C(NC(=O)Nc1cccc(Cl)c1)CC(C)(C)O2` (racemic) the same measures were more than 30 µM, 35.7% and 92%.
Regarding `CC1=Nc2ccc(Cl)cc2S(=O)(=O)N1` [DIAZOXIDE], the residual insulin secretion at 10 µM in assay [2] was determined as 80.8%. For the same molecule, the residual insulin secretion at 1 µM in assay [3] worked out at 91%.
In the case of `COC(=O)Nc1ccc2c(c1)C(NC(=S)Nc1cccc(Cl)c1)CC(C)(C)O2` (racemic), the EC50 in assay [1] is 15.4 µM. For the same molecule, the residual insulin secretion at 10 µM in assay [2] was 26.1%. Further, in assay [3], the residual insulin secretion at 1 µM is 84.2%.
In the case of `CCOC(=O)Nc1ccc2c(c1)C(NC(=S)Nc1ccc(Cl)cc1)CC(C)(C)O2` (racemic), the EC50 in assay [1] amounted to 8.9 µM. Besides, in assay [2], the residual insulin secretion at 10 µM was 22%. Moreover, in assay [3], the residual insulin secretion at 1 µM was determined as 78.4%.
On the same counts, the results for `COC(=O)Nc1ccc2c(c1)C(NC(=S)Nc1ccc(Cl)cc1)CC(C)(C)O2` (racemic) are 24.4 µM, 22.8% and 84.9%.
With `CCOC(=O)Nc1ccc2c(c1)C(NC(=S)Nc1cccc(Cl)c1)CC(C)(C)O2` (racemic), the EC50 in assay [1] amounted to 22.7 µM. The residual insulin secretion at 10 µM in assay [2] turned out to be 21.5%. Also, in assay [3], the residual insulin secretion at 1 µM came to 73.7%.
